Data from ChEMBL document CHEMBL2375304, “Synthesis and anticancer activity of novel 2-pyridyl hexahyrocyclooctathieno[2,3-d]pyrimidine derivatives” (2013).

Assays:
Assay type in all cases: functional
SF-295 = assay: Growth inhibition of human SF295 cells at 10^-5 M after 48 hrs by Sulforhodamine B assay relative to control; details: SF-295, 48 h, read-out: GI
In short: (§1)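 Single-dose primary screen at 10⁻⁵ M across 49 lines. Cells were plated 24 h beforehand, with a TCA-fixed time-zero plate, then exposed 48 h at 37 °C, 5% CO2. Cells were fixed with cold TCA, stained with SRB and read at 515 nm. Percent growth was calculated against time-zero and untreated-control absorbances.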

KM12 = assay: Growth inhibition of human KM12 cells at 10^-5 M after 48 hrs by Sulforhodamine B assay relative to control; details: KM12, 48 h, read-out: GI
In short: (§2)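 Single-dose screen at 10⁻⁵ M. Cells are preincubated 24 h at 37 °C in 5% CO2, then exposed to the compound, diluted from a DMSO stock into medium with gentamicin, for 48 h. Adherent cells are fixed with cold TCA (final 10%) and suspension cells with TCA (final 16%). Cells are stained with 0.4% SRB in 1% acetic acid and bound dye is read at 515 nm. Percent growth inhibition is taken against control wells and time-zero plates.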

IGROV-1 = assay: Growth inhibition of human IGROV1 cells at 10^-5 M after 48 hrs by Sulforhodamine B assay relative to control; details: IGROV-1, 48 h, read-out: GI; in short: as §2
OVCAR-4 = assay: Growth inhibition of human OVCAR4 cells at 10^-5 M after 48 hrs by Sulforhodamine B assay relative to control; details: OVCAR-4, 48 h, read-out: GI; in short: as §1
BT-549 = assay: Growth inhibition of human BT549 cells at 10^-5 M after 48 hrs by Sulforhodamine B assay relative to control; details: BT-549, 48 h, read-out: GI; in short: as §2
M14 = assay: Growth inhibition of human M14 cells at 10^-5 M after 48 hrs by Sulforhodamine B assay relative to control; details: M14, 48 h, read-out: GI; in short: as §2
OVCAR-3 = assay: Growth inhibition of human OVCAR3 cells at 10^-5 M after 48 hrs by Sulforhodamine B assay relative to control; details: OVCAR-3, 48 h, read-out: GI; in short: as §1
DU-145 = assay: Growth inhibition of human DU145 cells at 10^-5 M after 48 hrs by Sulforhodamine B assay relative to control; details: DU-145, 48 h, read-out: GI; in short: as §2
K562 = assay: Growth inhibition of human K562 cells at 10^-5 M after 48 hrs by Sulforhodamine B assay relative to control; details: K562, 48 h, read-out: GI; in short: as §2
MDA-MB-468 = assay: Growth inhibition of human MDA-MB-468 cells at 10^-5 M after 48 hrs by Sulforhodamine B assay relative to control; details: MDA-MB-468, 48 h, read-out: GI; in short: as §1
SN12C = assay: Growth inhibition of human SN12C cells at 10^-5 M after 48 hrs by Sulforhodamine B assay relative to control; details: read-out: GI; in short: as §1
HT-29 = assay: Growth inhibition of human HT-29 cells at 10^-5 M after 48 hrs by Sulforhodamine B assay relative to control; details: HT-29, 48 h, read-out: GI; in short: as §2
Malme-3M = assay: Growth inhibition of human MALME-3M cells at 10^-5 M after 48 hrs by Sulforhodamine B assay relative to control; details: read-out: GI; in short: as §2

SMILES | inhibition of growth at 10 µM (SF-295) | inhibition of growth at 10 µM (KM12) | inhibition of growth at 10 µM (IGROV-1) | inhibition of growth at 10 µM (OVCAR-4) | inhibition of growth at 10 µM (BT-549) | inhibition of growth at 10 µM (M14) | inhibition of growth at 10 µM (OVCAR-3) | inhibition of growth at 10 µM (DU-145) | inhibition of growth at 10 µM (K562) | inhibition of growth at 10 µM (MDA-MB-468) | inhibition of growth at 10 µM (SN12C) | inhibition of growth at 10 µM (HT-29) | inhibition of growth at 10 µM (Malme-3M)
COc1ccc(N2CCN(c3nc(-c4ccncc4)nc4sc5c(c34)CCCCCC5)CC2)cc1 | 11.5% | 22.4% | 3.43% | 11.1% | -17.1% | -0.58% | 9.75% | 2.73% | 23.2% | 0.83% | 31.8% | 23.4% | -7.69%
CN1CCN(c2nc(-c3ccccn3)nc3sc4c(c23)CCCCCC4)CC1 | 13.8% | 8.11% | 6.64% | 16% | 10.3% | 6.12% | -5.6% | -11.6% | 20% | 5.4% | 3.33% | 5.9% | -0.36%
